# CYP2C9 activ: CYP2C9 (human) activation; recombinant CYP2C9, luciferin-H conversion, luminescence; stronger effect = higher value; factor 1 = untreated enzyme, 0 = blocked; activation factor at 5 µM; 96,000 compounds, 1.4% hits;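 active = activation factor of 2 or more for CYP2C9 at a 5 µM dose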;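 also: 0 = sulfaphenazole-blocked wells and 1 = vehicle-only wells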
# Target sequence (P11712 whole entry, looked up): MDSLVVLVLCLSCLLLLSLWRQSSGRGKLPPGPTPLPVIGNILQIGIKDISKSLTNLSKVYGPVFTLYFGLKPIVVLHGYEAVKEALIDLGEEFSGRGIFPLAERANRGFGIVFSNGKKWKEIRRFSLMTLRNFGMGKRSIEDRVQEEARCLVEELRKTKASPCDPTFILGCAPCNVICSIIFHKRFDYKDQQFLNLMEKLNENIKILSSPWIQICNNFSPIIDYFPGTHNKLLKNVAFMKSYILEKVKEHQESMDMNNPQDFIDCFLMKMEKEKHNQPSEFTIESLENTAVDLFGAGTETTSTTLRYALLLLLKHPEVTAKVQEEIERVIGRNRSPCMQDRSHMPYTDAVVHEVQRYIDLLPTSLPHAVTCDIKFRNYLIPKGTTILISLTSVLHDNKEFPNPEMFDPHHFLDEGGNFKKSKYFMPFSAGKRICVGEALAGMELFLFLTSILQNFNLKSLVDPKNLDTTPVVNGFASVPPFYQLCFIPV
# CYP2C19 activ: cytochrome P450 2C19 (human) activation; activation factor at 5 µM; recombinant CYP2C19, luciferin-H EGE luminescence; stronger effect = higher value; 0 = fully inhibited enzyme, 1 = untreated enzyme; 96,000 tested, under 10 active; P33261; AID 1025;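 active = activation factor of at least 2 at 5 µM in the primary screen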;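 also: 0 = wells with 2.5 mM tranylcypromine and 1 = vehicle-only wells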
# Cav3 T inh: inhibitors of human Cav3.2 T-type calcium channel; O95180; Cav3.2-expressing cells, Fluo-4 calcium fluorescence FDSS; stronger effect = lower value; B-score at 10 µM; 100,000 compounds, 4% hits; AID 449739;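 active = single-dose well whose peak fluorescence ratio is a statistical outlier from its plate by either plate-standardised score or position-corrected B-score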
# CYP2C9 inhib: human CYP2C9 inhibition; 96,000 compounds, 20% hits; AID 777; P11712; CYP2C9 Supersomes, luciferin-H conversion, luminescence; inhibition, % at 5 µM;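 active = blocking of liver enzyme CYP2C9 beyond about 50% at 5 µM, limit read from the data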
# HIV Rev-RRE inh: HIV Rev-RRE protein-RNA interaction inhibition | 97,000 compounds, 0.79% hits | AID 704 | Rev peptide-RRE RNA binding, FRET | inhibition, % at 8 µM;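 active = inhibition above the screen-wide mean plus 3 SD, cut at about 35% in these data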;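 also: 0% = median DMSO wells and 100% = median Neomycin B control wells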
# Target sequence (P05866 whole entry, looked up): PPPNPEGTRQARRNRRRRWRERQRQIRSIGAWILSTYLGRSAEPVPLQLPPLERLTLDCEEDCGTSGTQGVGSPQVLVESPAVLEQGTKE
#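 assay system = Cy5-tagged RRE RNA duplex with fluorescein-tagged Rev peptide | incubation = 5 + 15 min at 25 °C | also added = labelled Rev peptide | measure = % inhibition of FRET ratio versus controls | benchmarks = DMSO wells as 0% and neomycin B wells as 100% inhibition | measured by = FRET fluorescence readout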
# CYP2C19 inhib: human CYP2C19 inhibition; P33261; CYP2C19 Supersomes, luciferin-H EGE luminescence, 30 min; inhibition, % at 5 µM; 96,000 compounds, 21% hits;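 active = CYP2C19 inhibition above a set limit at 5 µM in the primary screen, cut at about 50% in these data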;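 also: plate controls were negative control wells for no effect and 2.5 mM tranylcypromine positive control for full effect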
# Starred values were filed as active, the others as inactive; . = not tested or not shown. Rows were chosen to be rich in hits. Some 27% of all compounds tested hit in one or more screens of this group.
SMILES,CYP2C9 activ,CYP2C19 activ,Cav3 T inh,CYP2C9 inhib,HIV Rev-RRE inh,CYP2C19 inhib
CC(=O)c1cc(-c2ccc(F)cc2)n(CC(=O)NCc2cccs2)c1C,0.5,0.2,.,49,5,81*
CCOc1cc(S(=O)(=O)N2CCCCCC2)ccc1F,1.3,0.1,-1.7,-31,12,87*
O=C(Cc1ccccc1)Nc1ccccc1N1CCN(c2ccccc2)CC1,0.9,0.8,-2,14,8,16
CCCCCN=C(C)c1c(O)c2ccccc2oc1=O,0.2,0.1,-0.52,78*,-1,88*
CCOc1ccc(C(=O)NC(=S)Nc2ccccc2N2CCC(C)CC2)cc1[N+](=O)[O-],0.3,0.7,0.06,72*,0,27
Cc1ccc(CNC(=O)C2CNc3cc(C)ccc3O2)cc1 (stereo not given),0.8,0.7,0.34,18,-2,32
COc1ccc(-c2nc(C#N)c(NCCc3ccccc3)o2)cc1OC,0.1,0.2,-1.9,93*,1,80*
CNC(=O)CN1C(=O)NC2(CCc3ccccc32)C1=O (stereo not given),0.8,0.8,-0.009,16,6,25
COc1cc(-c2ccc(NC(=O)CN3CCCCC3)c(OC)c2)ccc1NC(=O)CN1CCCCC1,.,.,.,.,17,.
CCC(=O)Nc1cccc(NC(=O)CSc2nnc(-c3ccc(NS(C)(=O)=O)cc3)n2CC)c1,0.5,0.6,0.65,54*,1,36
COc1ccc(OC)c(NC(=O)CS(=O)(=O)Cc2nc(-c3ccccc3C)oc2C)c1,0.9,1.1,-3.6,9,12,-11
Cc1c(C#N)c2ccccc2n1CCOc1ccccc1F,0.5,0.6,-0.74,51*,19,40
CCN(CC)C(=O)CSc1nnc([C@H](Cc2c[nH]c3ccccc23)NC(=O)OC(C)(C)C)o1,0.4,0.5,-1,62*,-1,53*
CC(=O)Nc1ccc(NS(=O)(=O)c2ccc3ccccc3c2)cc1,0.3,0,-0.33,75*,2,99*
CCCNC(=O)NC(=O)COC(=O)c1ccc(OC)c(S(=O)(=O)N2CCCc3ccccc32)c1,0,0.6,-7.5*,95*,5,37
O=C(NCCc1csc(-c2ccccc2)n1)c1c(F)cccc1F,.,.,1.5,.,.,.
O=C(CN1CCN(c2ncccn2)CC1)N(Cc1ccccc1)c1ccc(F)cc1,0.5,0.4,-1.6,50*,9,61*
CCOC(=O)C1CCCN(c2nc3ccccc3nc2C(C#N)C(=O)OCCOC)C1 (stereo not given),0.6,0.8,.,35,.,22
CC1CCN(S(=O)(=O)c2ccc3c(c2)C(=NO)c2cc(S(=O)(=O)N4CCC(C)CC4)ccc2-3)CC1,0.9,1,-3.5,8,14,1
CCOC(=O)Nc1ccc2c(c1)N(C(=O)OCCN(C)C)c1ccccc1CC2,0.9,1,1.9,6,8,-2
O=C(NCc1ccccn1)c1cccs1,1.3,1.1,1.1,-28,5,-13
COc1cccc(-c2nc(CS(=O)(=O)CC(=O)NCCC(C)C)c(C)o2)c1,.,.,-3.1,.,-3,.
CCCn1c(=O)c2ccccc2n2c(SCc3nc4ccccc4s3)nnc12,0.3,0.1,0.3,72*,18,90*
CCOC(=O)c1cc(-c2ccccc2)sc1NC(=O)CN1C(=O)c2ccccc2C1=O,.,.,-0.39,.,8,.
Cc1ccc(S(=O)(=O)N2CCN(C)CC2)c(C)c1,1.5,0.6,-0.59,-48,9,36
SMILES,CYP2C9 activ,CYP2C19 activ,Cav3 T inh,CYP2C9 inhib,HIV Rev-RRE inh,CYP2C19 inhib
N#CC1=C(N)N(c2ccccc2)C(c2ccccc2)C1(C#N)C#N (stereo not given),0.4,0.7,-1.5,55*,4,29
Cc1cc(C(=O)NCCCN2CCOCC2)n(-c2ccccc2)n1,0.9,1,1,14,-6,2
CCCCOC(=O)CCc1nc2ccccc2[nH]c1=O,0.7,0.3,0.54,31,1,73*
CC(C)CNCC(=O)N1c2ccccc2Sc2ccccc21,0.9,1,0.7,5,2,-1
Cc1sc2nc(SCc3nc(-c4cccs4)no3)n(-c3ccccc3)c(=O)c2c1C,0.3,0.8,-3.5,66*,5,20
CCn1c(SCc2nnc(-c3ccccc3)o2)nc2c1c(=O)n(C)c(=O)n2C,1,0.9,.,3,.,10
O=c1cccc(-c2ccccc2)[nH]1,1,1.1,-0.15,0,9,-9
CC(O)c1nc2ccccc2n1Cc1nnc(-c2ccc(Cl)cc2)o1 (stereo not given),0.7,0.3,-1.9,34,4,66*
O=C(OCC(=O)N1CCCCC1)c1cc2ccccc2cc1O,1.1,0.2,.,-5,7,76*
Cc1cc(C)cc(NC(=S)NCC2CCCO2)c1 (stereo not given),2.1*,0.8,0.36,-115,3,15
CCOC(=O)N1CCC(Nc2c(N3CCN(c4cc(Cl)ccc4C)CC3)c(=O)c2=O)CC1,0.8,0.9,-4.1*,20,2,7
COc1ccc(S(=O)(=O)N2CCCC2C(=O)Nc2nc3c(s2)CCCC3)cc1 (stereo not given),0.2,0.6,-1.8,80*,11,40
CCCC1=Nc2cc(C(=O)NCCCOC(C)C)ccc2Sc2ccccc21,0.7,0.5,-4.1,30,9,46
CCC(CC)C(=O)NCCc1ccc(S(N)(=O)=O)cc1,0.5,1.1,-0.1,49,2,-14
CC(C)Oc1ccc(/C=N/NC(=O)C(CSCc2ccccc2)NC(=O)c2ccc([N+](=O)[O-])cc2)cc1 (stereo not given),.,.,-7.4*,.,12,.
Cc1c(C(=O)N2CCCCCC2)oc2ccccc12,0.8,0.1,-1.2,21,3,91*
Cc1ccc(Cn2ccc(NC(=O)c3nc4ncccn4n3)n2)cc1,0.8,0.9,0.32,16,1,10
O=C(OCc1ccccc1)c1cccc(-c2nnn(Cc3ccccc3)n2)c1,0.4,0.8,-4.1*,63*,18,23
CCc1c(C)[nH]c2c(C)cccc2c1=O,1,1,0.69,3,10,0
CC(=O)c1ccc(-c2ccccc2[C@H]2[C@H]3C=CC[C@@H](C)[C@@H]3C(=O)N2Cc2ccccc2)cc1,.,.,-0.78,.,.,.
Nc1nonc1C(=O)NC(c1ccccc1)c1ccccc1,0.2,0.1,-0.78,78*,3,90*

# Assay outcomes: PubChem BioAssay, several laboratories
